This note sets out measurements from ChEMBL document CHEMBL4024792, “(N-Hydroxycarbonylbenylamino)quinolines as Selective Histone Deacetylase 6 Inhibitors Suppress Growth of Multiple Myeloma in Vitro and in Vivo” (J Med Chem, 2018).

Data set [1] has as its system Mus musculus. Kind of data set: Toxicity in nude mouse xenografted with human RPMI8226 cells assessed as change in body weight at 30 mg/kg, iv or ip administered for 5 days followed by 2 days off for 35 days. The data set is classed as organism-based. Conditions: in vivo. The method in brief: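 Male 8-week nude mice implanted sc with 1×10^7 RPMI 8226 cells, randomized at ~200 mm3 (n = 8). […] Vehicle: 0.5% EtOH/0.5% Cremophor in 5% dextran.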

Data set [2] can be described thus: Half life in human hepatocytes at 10 uM by LC-MS/MS analysis. The data set is classed as ADME, cell-based, Hepatocyte. The method in brief:
(§1)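 Substrate depletion in cryopreserved hepatocytes (male SD rat, male beagle dog, human). Compound at 10 µM incubated at 37 °C for up to 4 h. Cell density approximately 0.5 × 10^6 hepatocytes/well for rat and dog, 0.24 × 10^6/well for human. Half-life and CLint derived from depletion; % remaining at 60 min also reported.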

Data set [3] in a line: Apparent permeability from apical to basolateral side in human Caco2 cells at 10 uM after 2 hrs by LC-MS/MS analysis. The data set is classed as ADME, cell-based. Conditions: Caco-2. The method in brief:
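Caco-2 cells seeded at 8.4 × 10^4 cells/cm2 on polycarbonate inserts for 21 days. For A→B, donor was apical (HBSS/MES pH 6.5, 10 µM compound) and receiver basolateral (HBSS/HEPES pH 7.4). For B→A, donor was basolateral (HBSS/HEPES pH 7.4, 10 µM) and receiver apical (HBSS/MES pH 6.5). Incubated at 37 °C for 2 h. Receiver sampled at 30, 60, 90 and 120 min, donor at 0 and 120 min.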

Data set [4] concerns RPMI-8226. As to the kind of experiment: Cell cycle arrest in human RPMI8226 cells assessed as accumulation at G0/G1 phase at 5 uM after 24 hrs in presence of bortezomib by propidium iodide staining based flow cytometry (reference value: 44.67%). The data set is classed as functional.
Data set [5] can be described thus: Half life in Sprague-Dawley rat hepatocytes at 10 uM by LC-MS/MS analysis. It counts as ADME, cell-based, Hepatocyte. The method in brief:
as §1

For data set [6], the system named is RPMI-8226. As to the kind of experiment: Antitumor activity against human RPMI8226 cells xenografted in nude mouse assessed as tumor growth inhibition at 30 mg/kg, iv or ip administered for 5 days followed by 2 days off for 35 days relative to control. It counts as functional. To be noted: read-out: TGI. The procedure, abridged:
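RPMI 8226 cells (1 × 10^7) implanted s.c. in eight-week-old male nude mice. At mean tumor volume 200 mm3, mice randomized into four groups (n = 8). Caliper measurement every 3–4 days, volume L×W²/2. %TGI computed from treated versus control volume changes relative to time 0.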

The subject of data set [7] is RPMI-8226. Kind of data set: Cell cycle arrest in human RPMI8226 cells assessed as accumulation at G2/M phase at 5 uM after 24 hrs by propidium iodide staining based flow cytometry (reference value: 23.94%). The data set is classed as functional.
The test system of data set [8] is U-266. As to the kind of experiment: Cell cycle arrest in human U266 cells assessed as accumulation at G0/G1 phase at 5 uM after 24 hrs by propidium iodide staining based flow cytometry (reference value: 40.29%). The data set is classed as functional.
In data set [9] the test system is Mus musculus. Kind of data set: Toxicity in Balb/c mouse assessed as change in body weight at 50 to 200 mg/kg, ip administered once daily for 1 week measured for 1 week. The data set is classed as organism-based. Conditions: in vivo, 168 h. The procedure, abridged:
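Male 8-week balb/c mice, ten per dose, given compound ip once daily for 7 days at 50, 100 or 200 mg/kg, then monitored one week. Body weight recorded over 14 days. MTD = highest dose with no drug-related moribund state or death and weight loss under 20%.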

Data set [10] is described as follows: Intrinsic clearance in human hepatocytes at 10 uM by LC-MS/MS analysis. It counts as ADME, cell-based, Hepatocyte. Conditions: read-out: CLH. The method in brief:
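Cryopreserved hepatocytes (Sprague-Dawley rat, beagle dog, human) incubated with compound at 10 µM, 37 °C, for up to 4 h. About 0.5×10^6 cells/well for rat and dog, 0.24×10^6 for human.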

In data set [11] the test system is RPMI-8226. Kind of data set: Cell cycle arrest in human RPMI8226 cells assessed as accumulation at S phase at 5 uM after 24 hrs by propidium iodide staining based flow cytometry (reference value: 19.53%). It counts as functional.
In data set [12] the test system is U-266. Kind of data set: Cell cycle arrest in human U266 cells assessed as accumulation at sub-G1 phase at 5 uM after 24 hrs in presence of bortezomib by propidium iodide staining based flow cytometry (reference value: 10.76%). It counts as functional.
In data set [13] the test system is U-266. As to the kind of experiment: Cell cycle arrest in human U266 cells assessed as accumulation at G2/M phase at 5 uM after 24 hrs in presence of bortezomib by propidium iodide staining based flow cytometry (reference value: 35.13%). The data set is classed as functional.

On to `O=C(NO)c1ccc(CNc2cccc3cccnc23)cc1`, for which the Activity entry is on record as “Non-Toxic” in the data set with Mus musculus [1]; 6.3% in the data set with RPMI-8226 [4]; 31.53% in the data set on RPMI-8226 [7]; 52.88% in the data set on U-266 [8]; “Non-Toxic” in the data set on Mus musculus [9]; 15.19% in the data set with RPMI-8226 [11]. The figures for the Activity in the data set on U-266 [12] and in the data set with U-266 [13] were 45.29% and 21.52%, respectively. The half-life at 10 µM in data set [2] was determined as 4 h; in data set [5] it was 0.93 h. For the same compound, the Papp A→B at 2 h, 10 µM in [3] was determined as 24 ×10⁻⁶ cm/s. Further, the inhibition in vivo at 30 mg/kg in the data set with RPMI-8226 [6] turned out to be 60.4%. Besides, in [10], the CLint scaled at 10 µM amounted to 32.5 mL/min/kg.
